Assay results published in ChEMBL document CHEMBL1126807, “Inhibition of bone resorption by H+/K(+)-ATPase inhibitors” (J Med Chem, 1993).
Values belong to the compound of their own block, whether it stands above or below them.

Experiments:
Rattus norvegicus [1] = organism: Rattus norvegicus; assay: Tested for the inhibition of bone resorption by measuring mean total resorption at 10 e -5 M (sd 1111); type: functional
Summary of the method: (§1)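 Osteoclasts mechanically disaggregated from neonatal rat long bones into Hepes-buffered medium 199, settled 30 s, allowed to attach to bone slices (2.5 mm²) for 15 min at 37 °C, washed, then cultured overnight in 10% newborn calf serum in Hanks-buffered MEM with or without drug. Cells removed with 10% NaOCl, slices gold-coated, entire surface scanned by SEM for pit number, pit size and resorbed plan area. Student's t-test.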

Rattus norvegicus [2] = organism: Rattus norvegicus; assay: Tested for inhibition of bone resorption by osteoclasts in a bone slice assay in rats at 10 e -5 M; type: functional; summary of the method: as §1
Rattus norvegicus [3] = organism: Rattus norvegicus; assay: Tested for the inhibition of bone resorption by measuring number of pits/slice at 10 e -8 M (sd 5.51); type: functional; summary of the method: as §1
Rattus norvegicus [4] = organism: Rattus norvegicus; assay: Tested for the inhibition of bone resorption by measuring mean pit size at 10 e -8 M (sd 1092); type: functional; summary of the method: as §1
[5] = Tested for the inhibition of reversibility of hog gastric H+/K+-ATPase at 0.01 uM (200-fold dilution after pre-incubation); type: functional, Sus scrofa, Stomach; design: scale not given: the % may be the effect or the level left
Rattus norvegicus [6] = organism: Rattus norvegicus; assay: Tested for the inhibition of bone resorption by measuring mean total resorption at 10 e -6 M (sd 3349); type: functional; summary of the method: as §1
Rattus norvegicus [7] = organism: Rattus norvegicus; assay: Tested for the inhibition of bone resorption by measuring number of pits/slice at 10 e -6 M (sd 3.46); type: functional; summary of the method: as §1
Rattus norvegicus [8] = organism: Rattus norvegicus; assay: Tested for the inhibition of bone resorption by measuring mean total resorption at 10 e -8 M (sd 5079); type: functional; summary of the method: as §1
[9] = Tested for reversible inhibition against gastric H+/K+-ATPase isolated from porcine gastric microsomes; value ranges from 3-10 uM; type: functional, Sus scrofa, Stomach
[10] = Tested for the inhibition of reversibility of hog gastric H+/K+-ATPase at 2 uM; type: functional, Sus scrofa, Stomach; design: scale not given: the % may be the effect or the level left
Rattus norvegicus [11] = organism: Rattus norvegicus; assay: Tested for the inhibition of bone resorption by measuring number of pits/slice at 10 e -7 M (sd 3.94); type: functional; summary of the method: as §1
Rattus norvegicus [12] = organism: Rattus norvegicus; assay: Tested for the inhibition of bone resorption by measuring mean pit size at 10 e -6 M (sd 814); type: functional; summary of the method: as §1
Rattus norvegicus [13] = organism: Rattus norvegicus; assay: Tested for the inhibition of bone resorption by measuring mean total resorption at 10 e -7 M (sd 4088); type: functional; summary of the method: as §1
Rattus norvegicus [14] = organism: Rattus norvegicus; assay: Tested for the inhibition of bone resorption by measuring number of pits/slice at 10 e -5 M (sd 1.88); type: functional; summary of the method: as §1
Rattus norvegicus [15] = organism: Rattus norvegicus; assay: Tested for the inhibition of bone resorption by measuring mean pit size at 10 e -7 M (sd 1032); type: functional; summary of the method: as §1
Rattus norvegicus [16] = organism: Rattus norvegicus; assay: Tested for the inhibition of bone resorption by measuring mean pit size at 10 e -5 M (sd 562); type: functional; summary of the method: as §1
Rattus norvegicus [17] = organism: Rattus norvegicus; assay: Tested for the inhibition of bone resorption by measuring mean total resorption at 10 e -5 M (sd 2675); type: functional; summary of the method: as §1
Rattus norvegicus [18] = organism: Rattus norvegicus; assay: Tested for inhibition of bone resorption by osteoclasts in a bone slice assay in rats at 10 e -7 M; type: functional; summary of the method: as §1
Rattus norvegicus [19] = organism: Rattus norvegicus; assay: Tested for the inhibition of bone resorption by measuring mean pit size at 10 e -5 M (sd 1012); type: functional; summary of the method: as §1
[20] = Tested for the inhibition of reversibility of hog gastric H+/K+-ATPase at 10 uM; type: functional, Sus scrofa, Stomach; design: scale not given: the % may be the effect or the level left
Rattus norvegicus [21] = organism: Rattus norvegicus; assay: Tested for the inhibition of bone resorption by measuring mean pit size at 10 e -6 M (sd 963); type: functional; summary of the method: as §1
Rattus norvegicus [22] = organism: Rattus norvegicus; assay: Tested for the inhibition of bone resorption by measuring number of pits/slice at 10 e -5 M (sd 2.74); type: functional; summary of the method: as §1
[23] = Tested for the inhibition of reversibility of hog gastric H+/K+-ATPase at 0.05 uM (200-fold dilution after pre-incubation); type: functional, Sus scrofa, Stomach; design: scale not given: the % may be the effect or the level left
Rattus norvegicus [24] = organism: Rattus norvegicus; assay: Tested for the inhibition of bone resorption by measuring number of pits/slice at 10 e -7 M (sd 3.53); type: functional; summary of the method: as §1
Rattus norvegicus [25] = organism: Rattus norvegicus; assay: Tested for the inhibition of bone resorption in neonatal rat long bones by measuring mean total resorption at 10 e -6 M (sd 4446); type: functional; summary of the method: as §1
Rattus norvegicus [26] = organism: Rattus norvegicus; assay: Tested for the inhibition of bone resorption in neonatal rat long bones by measuring mean pit size at 10 e -8 M (sd 1498); type: functional; summary of the method: as §1
Rattus norvegicus [27] = organism: Rattus norvegicus; assay: Tested for the inhibition of bone resorption in neonatal rat long bones by measuring mean total resorption at 10 e -8 M (sd 7210); type: functional; summary of the method: as §1
Rattus norvegicus [28] = organism: Rattus norvegicus; assay: Tested for the inhibition of bone resorption in neonatal rat long bones by measuring mean total resorption at 10 e -7 M (sd 4081); type: functional; summary of the method: as §1
Rattus norvegicus [29] = organism: Rattus norvegicus; assay: Tested for the inhibition of bone resorption by measuring number of pits/slice at 10 e -6 M (sd 3.87); type: functional; summary of the method: as §1
Rattus norvegicus [30] = organism: Rattus norvegicus; assay: Tested for the inhibition of bone resorption by measuring number of pits/slice at 10 e -8 M (sd 4.87); type: functional; summary of the method: as §1
[31] = Tested for reversible inhibition against gastric H+/K+-ATPase isolated from porcine gastric microsomes; value ranges from […]; type: functional, Sus scrofa, Stomach

IC50 (Rattus norvegicus [2]): 4 µM
IC50 [9]: 3 µM
Structure (SMILES): CCOC(=O)c1cnc2c(OC)cccc2c1Nc1ccccc1C
Mean total resorption (Rattus norvegicus [1]): 1270 um2
No. of pits/slice (Rattus norvegicus [3]): 9.83
Mean pit size (Rattus norvegicus [4]): 926 µm²
Activity [5]: 90%
Mean total resorption (Rattus norvegicus [6]): 7300 um2
No. of pits/slice (Rattus norvegicus [7]): 9.17
Mean total resorption (Rattus norvegicus [8]): 8740 um2
Activity [10]: 66%
No. of pits/slice (Rattus norvegicus [11]): 9.5
Mean pit size (Rattus norvegicus [12]): 798 µm²
Mean total resorption (Rattus norvegicus [13]): 9060 um2
No. of pits/slice (Rattus norvegicus [14]): 2.67
Mean pit size (Rattus norvegicus [15]): 919 µm²
Mean pit size (Rattus norvegicus [16]): 477 µm²

IC50 (Rattus norvegicus [18]): 2 µM
IC50 [31]: 10 µM
Structure (SMILES): CCOC(=O)CCC(=O)c1cnc2c(OC)cccc2c1Nc1ccccc1C
Mean total resorption (Rattus norvegicus [17]): 2040 um2
Mean pit size (Rattus norvegicus [19]): 948 µm²
Activity [20]: 60%
Mean pit size (Rattus norvegicus [21]): 1190 µm²
No. of pits/slice (Rattus norvegicus [22]): 2.22
Activity [23]: 100%
No. of pits/slice (Rattus norvegicus [24]): 4.67
Mean total resorption (Rattus norvegicus [25]): 4040 um2
Mean pit size (Rattus norvegicus [26]): 1450 µm²
Mean total resorption (Rattus norvegicus [27]): 8400 um2
Mean total resorption (Rattus norvegicus [28]): 4790 um2
No. of pits/slice (Rattus norvegicus [29]): 3.39
No. of pits/slice (Rattus norvegicus [30]): 5.89
